Reference: ChEMBL document CHEMBL3792385, “Identification and Evaluation of Antiepileptic Activity of C21 Steroidal Glycosides from the Roots of Cynanchum wilfordii” (2016)

Legend:
Assay type in all cases: functional
[1] = system: Mus musculus; experiment: Antiepileptic activity in po dosed KM mouse assessed as protection against maximal electroshock-induced seizures administered 1 hr prior to electrical stimulation
In short: (§1)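 Male KM mice, 20 ± 2 g, dosed orally; vehicle-treated group as control. Read-out is protection rate against maximal electroshock-induced seizures. Graded doses of 25, 50, 75, 100 and 150 mg/kg were used. ED50 and 95% confidence interval were fitted to the Hill equation.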

[2] = system: Mus musculus; experiment: Antiepileptic activity in KM mouse assessed as protection against maximal electroshock-induced seizures at 100 mg/kg, po administered 1 hr prior to electrical stimulation; in short: as §1
[3] = system: Mus musculus; experiment: Antiepileptic activity in KM mouse assessed as protection against maximal electroshock-induced seizures at 75 mg/kg, po administered 1 hr prior to electrical stimulation; in short: as §1
[4] = system: Mus musculus; experiment: Antiepileptic activity in KM mouse assessed as protection against maximal electroshock-induced seizures at 50 mg/kg, po administered 1 hr prior to electrical stimulation; in short: as §1
[5] = system: Mus musculus; experiment: Antiepileptic activity in KM mouse assessed as protection against maximal electroshock-induced seizures at 150 mg/kg, po administered 1 hr prior to electrical stimulation; in short: as §1
[6] = system: Mus musculus; experiment: Antiepileptic activity in KM mouse assessed as protection against maximal electroshock-induced seizures at 25 mg/kg, po administered 1 hr prior to electrical stimulation; in short: as §1
[7] = system: Mus musculus; experiment: Antiepileptic activity in po dosed KM mouse assessed as protection against maximal electroshock-induced seizures administered 30 mins prior to electrical stimulation
In short: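 Male KM mice (20 ± 2 g) were given compound orally, with a vehicle control group. Screening used 100 mg/kg, and dose–response series used 25, 50, 75, 100 and 150 mg/kg. The read-out was the percentage of mice protected from MES-induced seizures. ED50 and 95% confidence intervals were derived by Hill-equation fitting.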

CO[C@H]1C[C@H](O[C@@H]2[C@H](C)O[C@@H](O[C@H]3[C@@H](OC)C[C@H](O[C@H]4CC[C@@]5(C)C(=CC[C@]6(O)[C@@H]5C[C@@H](OC(=O)/C=C/c5ccccc5)[C@@]5(C)[C@]6(O)CC[C@@]5(O)C(C)=O)C4)O[C@@H]3C)C[C@@H]2OC)O[C@H](C)[C@H]1O
ED50 [1]: 95.3 mg/kg | inhibition in vivo at 100 mg/kg [2]: 60%

CO[C@H]1C[C@@H](O[C@H]2[C@H](C)O[C@H](O[C@H]3[C@@H](C)O[C@H](O[C@H]4[C@@H](OC)C[C@H](O[C@@H]5CC[C@]6(C)C(=CC[C@@]7(O)[C@H]6C[C@H](OC(C)=O)[C@]6(C)[C@@]7(O)CC[C@]6(O)C(C)=O)C5)O[C@@H]4C)C[C@H]3OC)C[C@H]2OC)O[C@H](C)[C@H]1O
ED50 [1]: > 200 mg/kg

CO[C@H]1C[C@@H](O[C@H]2[C@H](C)O[C@H](O[C@H]3[C@@H](C)O[C@H](O[C@H]4[C@@H](OC)C[C@H](O[C@@H]5CC[C@]6(C)C(=CC[C@@]7(O)[C@H]6C[C@H](OC(=O)/C=C(\C)C(C)C)[C@]6(C)[C@@]7(O)CC[C@]6(O)C(C)=O)C5)O[C@@H]4C)C[C@H]3OC)C[C@H]2OC)O[C@H](C)[C@H]1O
ED50 [1]: 124 mg/kg | inhibition in vivo at 100 mg/kg [2]: 40%

CC[C@@H](C)C(=O)O[C@@H](C)[C@]1(O)CC[C@@]2(O)[C@]1(C)[C@H](OC(=O)/C=C/c1ccccc1)C[C@@H]1[C@@]3(C)CC[C@H](O[C@@H]4C[C@@H](OC)[C@@H](O[C@H]5C[C@H](OC)[C@H](O[C@H]6C[C@H](OC)[C@H](O[C@H]7C[C@@H](OC)[C@@H](O)[C@H](C)O7)[C@@H](C)O6)[C@H](C)O5)[C@H](C)O4)CC3=CC[C@]12O
ED50 [1]: 48.5 mg/kg | inhibition in vivo at 75 mg/kg [3]: 70% | inhibition in vivo at 50 mg/kg [4]: 50% | inhibition in vivo at 150 mg/kg [5]: 100% | inhibition in vivo at 25 mg/kg [6]: 20% | inhibition in vivo at 100 mg/kg [2]: 90%

CO[C@H]1C[C@H](O[C@H]2[C@H](C)O[C@H](O[C@H]3CC[C@@]4(C)C(=CC[C@]5(O)[C@@H]4C[C@@H](OC(=O)/C=C/c4ccccc4)[C@@]4(C)[C@]5(O)CC[C@@]4(O)[C@H](C)OC(=O)c4cccnc4)C3)C[C@H]2OC)O[C@@H](C)[C@H]1O[C@H]1C[C@H](OC)[C@H](O[C@H]2C[C@@H](OC)[C@@H](O)[C@H](C)O2)[C@@H](C)O1
ED50 [1]: 88.1 mg/kg | inhibition in vivo at 100 mg/kg [2]: 55.5%

CO[C@H]1C[C@@H](O[C@H]2[C@H](C)O[C@H](O[C@H]3[C@@H](C)O[C@H](O[C@H]4[C@@H](OC)C[C@H](O[C@@H]5CC[C@]6(C)C(=CC[C@@]7(O)[C@H]6C[C@H](O)[C@]6(C)[C@@]7(O)CC[C@]6(O)C(C)=O)C5)O[C@@H]4C)C[C@H]3OC)C[C@H]2OC)O[C@H](C)[C@H]1O
ED50 [1]: > 200 mg/kg

CO[C@H]1C[C@H](O[C@H]2[C@@H](OC)C[C@H](O[C@H]3CC[C@@]4(C)C(=CC[C@]5(O)[C@@H]4C[C@@H](OC(=O)/C=C(\C)C(C)C)[C@@]4(C)[C@]5(O)CC[C@@]4(O)C(C)=O)C3)O[C@@H]2C)O[C@@H](C)[C@H]1O[C@H]1C[C@H](OC)[C@H](O[C@H]2O[C@@H](CO)[C@H](O)[C@@H](O)[C@@H]2O)[C@@H](C)O1
ED50 [1]: > 200 mg/kg

CO[C@H]1C[C@@H](O[C@H]2[C@H](C)O[C@H](O[C@H]3[C@@H](C)O[C@H](O[C@H]4[C@@H](OC)C[C@H](O[C@@H]5CC[C@]6(C)C(=CCC(=O)[C@H]6C[C@H](OC(=O)/C=C/c6ccccc6)[C@]6(C)C(=O)CC[C@]6(O)[C@@H](C)OC(C)=O)C5)O[C@@H]4C)C[C@H]3OC)C[C@H]2OC)O[C@H](C)[C@H]1O
ED50 [1]: > 200 mg/kg

CO[C@H]1C[C@H](O[C@H]2CC[C@@]3(C)C(=CC[C@]4(O)[C@@H]3C[C@@H](OC(=O)/C=C(\C)C(C)C)[C@@]3(C)[C@]4(O)CC[C@@]3(O)C(C)=O)C2)O[C@H](C)[C@H]1O[C@@H]1C[C@@H](OC)[C@@H](O[C@H]2C[C@H](OC)[C@H](O[C@@H]3C[C@H](OC)[C@H](O[C@H]4O[C@@H](CO)[C@H](O)[C@@H](O)[C@@H]4O)[C@@H](C)O3)[C@@H](C)O2)[C@@H](C)O1
ED50 [1]: > 200 mg/kg

CO[C@H]1C[C@@H](O[C@H]2[C@H](C)O[C@H](O[C@H]3[C@@H](C)O[C@H](O[C@H]4[C@@H](OC)C[C@H](O[C@@H]5CC[C@]6(C)C(=CC[C@@]7(O)[C@H]6C[C@H](OC(=O)/C=C/c6ccccc6)[C@]6(C)[C@@]7(O)CC[C@]6(O)C(C)=O)C5)O[C@@H]4C)C[C@H]3OC)C[C@H]2OC)O[C@H](C)[C@H]1O
ED50 [1]: 72.3 mg/kg | inhibition in vivo at 100 mg/kg [2]: 70%

CCOC(=O)Nc1ccc(NCc2ccc(F)cc2)cc1N [EZOGABINE]
ED50 [7]: 15 mg/kg
